ChEMBL document CHEMBL1139312, “Synthesis and SAR of 6-chloro-4-fluoroalkylamino-2-heteroaryl-5-(substituted)phenylpyrimidines as anti-cancer agents” (Bioorg Med Chem, 2009)
Values after ≈ are worked out from the molar mass of the structure shown. Each block holds one compound with its values, some of them ahead of it. Active and inactive are the calls of the source. The calls are words filed in the database; no cut-off is given here.

Legend:
COLO 205 = experiment: Antiproliferative activity against human COLO205 cells after 24 hrs by MTS assay; type: functional, cell-based
[1] = Antiproliferative activity against human KBV1 cells after 3 days by SRB assay; type: functional, cell-based; conditions: KB-V1, 72 h
[2] = Ratio of IC50 for human KBV1 cells to IC50 for human KB cells; type: functional
Procedure, shortened: (§1)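 Resistance ratio: IC50 in KB 8.5 or KB V1 cells divided by IC50 in parental KB cells, each IC50 from 10-concentration duplicate dose–response curves; ratio near 1 means no resistance.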

KB [3] = experiment: Ratio of IC50 for human KB 8.5 cells to IC50 for human KB cells; type: functional; procedure, shortened: as §1
[4] = Antiproliferative activity against human KB 8.5 cells after 3 days by SRB assay; type: functional, cell-based; conditions: 72 h
KB [5] = experiment: Antiproliferative activity against human KB cells after 3 days by SRB assay; type: functional, cell-based; conditions: 72 h
[6] = Induction of tubulin polymerization
[7] = Metabolic stability in male cynomolgus monkey liver microsomes at 1 uM after 30 mins; type: ADME, Macaca fascicularis, Microsome
Procedure, shortened: (§2)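 Liver microsomes (1 mg/mL) from each species and sex were incubated with compound for 30 min at 37 °C in the presence of NADPH. Read-out was metabolic half-life (t1/2).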

[8] = Bioavailability in rat; type: ADME, organism-based; conditions: in vivo
Procedure, shortened: (§3)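 Rat pharmacokinetic parameters were derived by non-compartmental, model-independent analysis.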

[9] = Clearance in rat; type: ADME, organism-based; conditions: in vivo; procedure, shortened: as §3
[10] = Volume of distribution in rat; type: ADME, organism-based; conditions: in vivo; procedure, shortened: as §3
[11] = Metabolic stability in male Sprague-Dawley rat liver microsomes at 1 uM after 30 mins; type: ADME, Microsome; procedure, shortened: as §2
[12] = Metabolic stability in male human liver microsomes at 1 uM after 30 mins; type: ADME, Microsome; procedure, shortened: as §2
[13] = Metabolic stability in female Sprague-Dawley rat liver microsomes at 1 uM after 30 mins; type: ADME, Microsome; procedure, shortened: as §2
[14] = Metabolic stability in female nude mouse liver microsomes at 1 uM after 30 mins; type: ADME, Microsome; procedure, shortened: as §2
[15] = Half life in rat; type: ADME, organism-based; conditions: in vivo; procedure, shortened: as §3
[16] = Metabolic stability in male Beagle dog liver microsomes at 1 uM after 30 mins; type: ADME, Canis lupus familiaris, Microsome; procedure, shortened: as §2
[17] = Aqueous solubility at pH 7.4 by shake flask method; type: physicochemical
NCI-H460 = experiment: Antitumor activity against human H460 cells xenografted in Foxn1nu mouse assessed as reduction in tumor growth at 2.5 to 10 mg/kg, po; type: functional, organism-based
Procedure, shortened: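 Female NU/NU-Foxn1nu mice were injected s.c. in the flank with 1 × 10⁶ H460 cells per animal and staged (randomized) when tumors reached about 100 mg. Compound was given by oral gavage in Klucel on days 0 and 7 after staging. Controls received vehicle only, i.v. Nine animals per group; tumor mass was followed over days.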

LOX = experiment: Antitumor activity against human LOX cells xenografted in Foxn1nu mouse assessed as reduction in tumor growth at 1 to 6 mg/kg, iv; type: functional, organism-based
Procedure, shortened: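 LOX melanoma cells (2 × 10⁶ per animal) were implanted s.c. in the flank of female NU/NU-Foxn1nu mice, which were staged at about 100 mg tumor mass. Compound was dosed i.v. in 0.9% saline on days 1, 5 and 9 after staging, with a vehicle-only i.v. control. Five mice per group. Relative tumor growth = mean tumor mass on day d / group mean on day 0.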

- IC50 (COLO 205; Homo sapiens, COLO 205, 24 h): 32 nM
Structure (SMILES): CN(C)CCCCOc1cc(F)c(-c2c(Cl)nc(-c3cnccn3)nc2NCC(F)(F)F)c(F)c1

- IC50 (COLO 205; Homo sapiens, COLO 205, 24 h): 77 nM
Structure (SMILES): Cn1ccnc1-c1nc(Cl)c(-c2c(F)cc(F)cc2F)c(NCC(F)(F)F)n1

- IC50 (COLO 205; Homo sapiens, COLO 205, 24 h): 3.3 nM
Structure (SMILES): CC(=O)O[C@H]1C(=O)[C@@]2(C)[C@H]([C@H](OC(=O)c3ccccc3)[C@]3(O)C[C@H](OC(=O)[C@H](O)[C@@H](NC(=O)c4ccccc4)c4ccccc4)C(C)=C1C3(C)C)[C@]1(OC(C)=O)CO[C@@H]1C[C@@H]2O [PACLITAXEL]
- IC50 [1]: 2010 nM

- IC50 (COLO 205; Homo sapiens, COLO 205, 24 h): 3030 nM
Structure (SMILES): Fc1cc(F)c(-c2c(Cl)nc(-n3ccnc3)nc2NCC(F)(F)F)c(F)c1

- IC50 (COLO 205; Homo sapiens, COLO 205, 24 h): 51 nM
Structure (SMILES): C[C@H](Nc1nc(-c2cnccn2)nc(Cl)c1-c1c(F)cc(F)cc1F)C(F)(F)F

- IC50 (COLO 205; Homo sapiens, COLO 205, 24 h): 3460 nM
Structure (SMILES): Fc1cc(F)c(-c2c(Cl)nc(-c3cccs3)nc2NCC(F)(F)F)c(F)c1

- IC50 (COLO 205; Homo sapiens, COLO 205, 24 h): 53 nM
Structure (SMILES): Fc1cc(F)c(-c2c(Cl)nc(-n3cccn3)nc2NCC(F)(F)F)c(F)c1

- IC50 (KB [5]): 2.4 nM
Structure (SMILES): CNCCCOc1cc(F)c(-c2c(Cl)nc(-n3cccn3)nc2N[C@@H](C)C(F)(F)F)c(F)c1 [listing 1 of 3 here]
- Ratio IC50 [2]: 237
- IC50 [1]: 569 nM
- Ratio IC50 (KB [3]): 13
- IC50 [4]: 32 nM

- IC50 (COLO 205; Homo sapiens, COLO 205, 24 h): > 5000 nM
Structure (SMILES): Fc1cc(F)c(-c2c(Cl)nc(-c3ccncc3)nc2NCC(F)(F)F)c(F)c1

- Activity [6]: Active
Structure (SMILES): CNCCCOc1cc(F)c(-c2c(Cl)nc(-n3cccn3)nc2N[C@@H](C)C(F)(F)F)c(F)c1 [listing 2 of 3 here]

- IC50 (COLO 205; Homo sapiens, COLO 205, 24 h): 84 nM
Structure (SMILES): Fc1cc(F)c(-c2c(Cl)nc(-c3cnccn3)nc2NCC(F)(F)F)c(F)c1

- IC50 (COLO 205; Homo sapiens, COLO 205, 24 h): 265 nM
Structure (SMILES): Fc1cc(F)c(-c2c(Cl)nc(-c3ncccn3)nc2NCC(F)(F)F)c(F)c1

- IC50 (COLO 205; Homo sapiens, COLO 205, 24 h): 49 nM
Structure (SMILES): CN(C)CCCOc1cc(F)c(-c2c(Cl)nc(-c3ncccn3)nc2NCC(F)(F)F)c(F)c1

- IC50 (COLO 205; Homo sapiens, COLO 205, 24 h): 39 nM
Structure (SMILES): Fc1cc(F)c(-c2c(Cl)nc(-c3ccccn3)nc2NCC(F)(F)F)c(F)c1

- IC50 (COLO 205; Homo sapiens, COLO 205, 24 h): 18 nM
Structure (SMILES): CN(C)CCCOc1cc(F)c(-c2c(Cl)nc(-c3cnccn3)nc2NCC(F)(F)F)c(F)c1 [listing 1 of 2 here]

- IC50 (COLO 205; Homo sapiens, COLO 205, 24 h): 119 nM
Structure (SMILES): Fc1cc(F)c(-c2c(Cl)nc(-c3cc4ccccc4cn3)nc2NCC(F)(F)F)c(F)c1

- IC50 (COLO 205; Homo sapiens, COLO 205, 24 h): 4680 nM
Structure (SMILES): Fc1cc(F)c(-c2c(Cl)nc(-c3nccc4ccccc34)nc2NCC(F)(F)F)c(F)c1

- IC50 (COLO 205; colo 205): 22 nM
- IC50 (KB [5]): 20 nM
Structure (SMILES): CN(C)CCCOc1cc(F)c(-c2c(Cl)nc(-c3cnccn3)nc2NCC(F)(F)F)c(F)c1 [listing 2 of 2 here]
- Ratio IC50 [2]: 5
- IC50 [1]: 99 nM
- Ratio IC50 (KB [3]): 1.2
- IC50 [4]: 24 nM

- IC50 (COLO 205; Homo sapiens, COLO 205, 24 h): 5.2 nM
Structure (SMILES): CNCCCOc1cc(F)c(-c2c(Cl)nc(-c3ccccn3)nc2N[C@@H](C)C(F)(F)F)c(F)c1 [listing 1 of 3 here]

- IC50 (COLO 205; Homo sapiens, COLO 205, 24 h): 128 nM
Structure (SMILES): CN(C)CCOc1cc(F)c(-c2c(Cl)nc(-c3cnccn3)nc2NCC(F)(F)F)c(F)c1

- IC50 (COLO 205; Homo sapiens, COLO 205, 24 h): 682 nM
Structure (SMILES): CN(C)CCCOc1cc(F)c(-c2c(Cl)nc(-n3ccnc3)nc2NCC(F)(F)F)c(F)c1

Structure (SMILES): CNCCCOc1cc(F)c(-c2c(Cl)nc(-c3cnccn3)nc2N[C@@H](C)C(F)(F)F)c(F)c1 [listing 1 of 3 here]
- half-life at 1 µM [7]: > 1 h
- Ratio IC50 [2]: 58
- bioavailability [8]: 100%
- IC50 (COLO 205; colo 205): 6.9 nM
- IC50 [1]: 405 nM
- clearance [9]: 21 mL/min/kg
- Vd [10]: 14 L/kg
- half-life at 1 µM [11]: > 1 h
- half-life at 1 µM [12]: > 1 h
- Ratio IC50 (KB [3]): 3.4
- half-life at 1 µM [13]: > 1 h
- half-life at 1 µM [14]: > 1 h
- half-life [15]: 8.6 h
- IC50 [4]: 24 nM
- half-life at 1 µM [16]: > 1 h
- solubility thermodynamic [17]: 540 µg/mL (≈ 1070 µM)
- IC50 (KB [5]): 7 nM

- IC50 (COLO 205; Homo sapiens, COLO 205, 24 h): 250 nM
Structure (SMILES): Fc1cc(F)c(-c2c(Cl)nc(-c3ccc4ccccc4n3)nc2NCC(F)(F)F)c(F)c1

- IC50 (COLO 205; Homo sapiens, COLO 205, 24 h): 29 nM
Structure (SMILES): C[C@H](Nc1nc(-c2ccccn2)nc(Cl)c1-c1c(F)cc(F)cc1F)C(F)(F)F

Structure (SMILES): CNCCCOc1cc(F)c(-c2c(Cl)nc(-c3cnccn3)nc2N[C@@H](C)C(F)(F)F)c(F)c1 [listing 2 of 3 here]
- Activity [6]: Active
- Activity (NCI-H460): Active
- Activity (LOX): Active

- IC50 (COLO 205; Homo sapiens, COLO 205, 24 h): 19 nM
Structure (SMILES): C[C@H](Nc1nc(-n2cccn2)nc(Cl)c1-c1c(F)cc(F)cc1F)C(F)(F)F

Structure (SMILES): CNCCCOc1cc(F)c(-c2c(Cl)nc(-c3cnccn3)nc2N[C@@H](C)C(F)(F)F)c(F)c1 [listing 3 of 3 here]
- IC50 (COLO 205; Homo sapiens, COLO 205, 24 h): 8.9 nM

- IC50 (KB [5]): 6.2 nM
Structure (SMILES): CNCCCOc1cc(F)c(-c2c(Cl)nc(-c3ccccn3)nc2N[C@@H](C)C(F)(F)F)c(F)c1 [listing 2 of 3 here]
- Ratio IC50 [2]: 68
- IC50 [1]: 423 nM
- IC50 [4]: 21 nM

- IC50 (COLO 205; Homo sapiens, COLO 205, 24 h): 2.4 nM
Structure (SMILES): CNCCCOc1cc(F)c(-c2c(Cl)nc(-n3cccn3)nc2N[C@@H](C)C(F)(F)F)c(F)c1 [listing 3 of 3 here]

- IC50 (COLO 205; Homo sapiens, COLO 205, 24 h): 232 nM
Structure (SMILES): Fc1cc(F)c(-c2c(Cl)nc(-c3ccco3)nc2NCC(F)(F)F)c(F)c1

- IC50 (COLO 205; Homo sapiens, COLO 205, 24 h): 2.6 nM
- IC50 (KB [5]): 2.2 nM
Structure (SMILES): CC[C@]1(O)C[C@H]2CN(CCc3c([nH]c4ccccc34)[C@@](C(=O)OC)(c3cc4c(cc3OC)N(C=O)[C@H]3[C@@](O)(C(=O)OC)[C@H](OC(C)=O)[C@]5(CC)C=CCN6CC[C@]43[C@@H]65)C2)C1 [VINCRISTINE]
- Ratio IC50 [2]: 925
- IC50 [1]: 2040 nM
- IC50 [4]: 58 nM

- Activity [6]: Active
Structure (SMILES): CNCCCOc1cc(F)c(-c2c(Cl)nc(-c3ccccn3)nc2N[C@@H](C)C(F)(F)F)c(F)c1 [listing 3 of 3 here]

- IC50 (COLO 205; Homo sapiens, COLO 205, 24 h): 3930 nM
Structure (SMILES): Fc1cc(F)c(-c2c(Cl)nc(-c3cccnc3)nc2NCC(F)(F)F)c(F)c1
